Measured values published in ChEMBL document CHEMBL6177935, “Design and synthesis of novel multi-target tetrabromophthalimides as CBS and Topo-II inhibitors and DNA intercalators” (RSC Med Chem, 2024).
≈ marks a conversion by molar mass, not a printed value. Calls of active or inactive are those of the source. No cut-off for these calls is given here.

Experiments:
[1] = tested on: MDA-MB-468; test: Induction of apoptosis in human MDA-MB-468 cells assessed as upregulation of Bax expression measured after 1 hr by ELISA relative to control; type: functional
Procedure, shortened: (§1)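 Sandwich ELISA with wells precoated with capture antibody. Samples and standards (7-point curve) incubated 1 h at 37 °C, then biotin detection antibody 1 h at 37 °C, then avidin-HRP 30 min at 37 °C, with washes between steps. TMB added for 10-20 min at 37 °C in the dark, stopped with sulphuric acid and read at 450 nm. Duplicate readings averaged and zero standard subtracted.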

[2] = tested on: A-431; test: Growth inhibition of human A-431 cells measured after 48 hrs by SRB assay; type: functional, cell-based
Procedure, shortened: (§2)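 SRB assay. Cells seeded at 3×10^3 per well and attached 24 h, then exposed for 48 h to 12.5, 25, 50 and 62.5 µg/mL in triplicate wells, with 1% v/v DMSO vehicle. Cells fixed in 20% TCA, stained with 0.4% SRB and read at 570 nm. Survival fraction = OD treated/OD control, and IC50 taken from a sigmoidal dose-response fit.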

[3] = tested on: MDA-MB-468; test: Induction of apoptosis in human MDA-MB-468 cells assessed as down regulation of BCL-2 expression measured after 1 hr by ELISA relative to control; type: functional; procedure, shortened: as §1
[4] = tested on: MDA-MB-468; test: Induction of apoptosis in human MDA-MB-468 cells assessed as down regulation of MMP9 expression measured after 1 hr by ELISA relative to control; type: functional; procedure, shortened: as §1
[5] = tested on: HNO 97 cell line; test: Growth inhibition of human HNO 97 cells at 100 ug/ml measured after 48 hrs by SRB assay relative to control; type: functional; conditions: dose 100.0 µg/ml, pooled result: one value given for 15 cell lines, strains, targets or settings
Procedure, shortened: (§3)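 SRB screen on fifteen human cancer lines. Cells seeded at 3×10^3 per well and left 24 h to attach. A single concentration of 100 µg/mL was tested in triplicate wells for 48 h, with 1% v/v DMSO as vehicle control. Cells fixed in 20% TCA, stained with 0.4% SRB and read at 570 nm. Survival fraction = OD treated/OD control.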

[6] = tested on: PC-3; test: Growth inhibition of human PC-3 cells at 100 ug/ml measured after 48 hrs by SRB assay relative to control; type: functional; conditions: dose 100.0 µg/ml, pooled result: one value given for 15 cell lines, strains, targets or settings; procedure, shortened: as §3
[7] = tested on: FaDu; test: Growth inhibition of human FaDu cells measured after 48 hrs by SRB assay; type: functional, cell-based; procedure, shortened: as §2
[8] = tested on: MDA-MB-468; test: Cell cycle analysis in human MDA-MB-468 cells assessed as accumulation of cells at G2-M phase at 3.1 uM measured after 48 hrs by propidium iodide staining based flow cytometry (reference value: 0.27%); type: functional
Procedure, shortened: (§4)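 MDA-MB-468 cells, 2 x 10^5 per well in medium with 10% FBS, grown 24 h at 37 °C, 5% CO₂. Then exposed to 3.1 μM in 1% v/v DMSO for 48 h, washed in cold PBS and fixed in ice-cold 70% ethanol. Stained with PI for 15 min at 37 °C and read by flow cytometry.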

[9] = tested on: MDA-MB-468; test: Induction of apoptosis in human MDA-MB-468 cells assessed as down regulation of MMP2 expression measured after 1 hr by ELISA relative to control; type: functional; procedure, shortened: as §1
[10] = biological target: T1, DNA topoisomerase 2-beta (Homo sapiens, UniProt Q02880); test: Inhibition of human topoisomerase IIB-mediated DNA fragmentation
[11] = tested on: A-431; test: Growth inhibition of human A-431 cells at 100 ug/ml measured after 48 hrs by SRB assay relative to control; type: functional; conditions: dose 100.0 µg/ml, pooled result: one value given for 15 cell lines, strains, targets or settings; procedure, shortened: as §3
[12] = tested on: MDA-MB-468; test: Cell cycle analysis in human MDA-MB-468 cells assessed as accumulation of cells at G0-G1 phase at 3.1 uM measured after 48 hrs by propidium iodide staining based flow cytometry (reference value: 84.43%); type: functional; procedure, shortened: as §4
[13] = tested on: HeLa; test: Growth inhibition of human HeLa cells at 100 ug/ml measured after 48 hrs by SRB assay relative to control; type: functional; conditions: dose 100.0 µg/ml, pooled result: one value given for 15 cell lines, strains, targets or settings; procedure, shortened: as §3
[14] = tested on: PC-3; test: Growth inhibition of human PC-3 cells measured after 48 hrs by SRB assay; type: functional, cell-based; procedure, shortened: as §2
[15] = biological target: Tubulin; test: Inhibition of [3H]-colchicine binding to biotinylated-tubulin (unknown origin) measured after 45 mins by scintillation counting analysis; type: protein-complex assay, Homo sapiens
Procedure, shortened: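 Scintillation proximity assay run at 37 °C. Incubated 45 min at 37 °C, then the plate was read and percent inhibition calculated from raw counts.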

[16] = tested on: Caco-2; test: Growth inhibition of human Caco-2 cells at 100 ug/ml measured after 48 hrs by SRB assay relative to control; type: functional; conditions: dose 100.0 µg/ml, pooled result: one value given for 15 cell lines, strains, targets or settings; procedure, shortened: as §3
[17] = tested on: HN; test: Growth inhibition of human HN cells at 100 ug/ml measured after 48 hrs by SRB assay relative to control; type: functional; conditions: dose 100.0 µg/ml, pooled result: one value given for 15 cell lines, strains, targets or settings; procedure, shortened: as §3
[18] = tested on: FaDu; test: Growth inhibition of human FaDu cells at 100 ug/ml measured after 48 hrs by SRB assay relative to control; type: functional; conditions: dose 100.0 µg/ml, pooled result: one value given for 15 cell lines, strains, targets or settings; procedure, shortened: as §3
[19] = tested on: MDA-MB-468; test: Induction of apoptosis in human MDA-MB-468 cells assessed as upregulation of caspase-9 expression measured after 1 hr by ELISA relative to control; type: functional; procedure, shortened: as §1
[20] = tested on: MDA-MB-468; test: Induction of apoptosis in human MDA-MB-468 cells assessed as upregulation of caspase-8 expression measured after 1 hr by ELISA relative to control; type: functional; procedure, shortened: as §1
[21] = tested on: HCT-116; test: Growth inhibition of human HCT-116 cells at 100 ug/ml measured after 48 hrs by SRB assay relative to control; type: functional; conditions: dose 100.0 µg/ml, pooled result: one value given for 15 cell lines, strains, targets or settings; procedure, shortened: as §3
[22] = tested on: MDA-MB-468; test: Induction of apoptosis in human MDA-MB-468 cells assessed as upregulation of caspase-3 expression measured after 1 hr by ELISA relative to control; type: functional; procedure, shortened: as §1
[23] = tested on: A-375; test: Growth inhibition of human A-375 cells at 100 ug/ml measured after 48 hrs by SRB assay relative to control; type: functional; conditions: dose 100.0 µg/ml, pooled result: one value given for 15 cell lines, strains, targets or settings; procedure, shortened: as §3
[24] = tested on: HeLa; test: Growth inhibition of human HeLa cells measured after 48 hrs by SRB assay; type: functional, cell-based; procedure, shortened: as §2
[25] = tested on: NCI-H1299; test: Growth inhibition of human NCI-H1299 cells at 100 ug/ml measured after 48 hrs by SRB assay relative to control; type: functional; conditions: dose 100.0 µg/ml, pooled result: one value given for 15 cell lines, strains, targets or settings; procedure, shortened: as §3
[26] = tested on: MCF7; test: Growth inhibition of human MCF7 cells at 100 ug/ml measured after 48 hrs by SRB assay relative to control; type: functional; conditions: dose 100.0 µg/ml, pooled result: one value given for 15 cell lines, strains, targets or settings; procedure, shortened: as §3
[27] = tested on: A549; test: Growth inhibition of human A549 cells at 100 ug/ml measured after 48 hrs by SRB assay relative to control; type: functional; conditions: dose 100.0 µg/ml, pooled result: one value given for 15 cell lines, strains, targets or settings; procedure, shortened: as §3
[28] = tested on: MDA-MB-468; test: Cell cycle analysis in human MDA-MB-468 cells assessed as accumulation of cells at S phase at 3.1 uM measured after 48 hrs by propidium iodide staining based flow cytometry (reference value: 15.3%); type: functional; procedure, shortened: as §4
[29] = tested on: MDA-MB-468; test: Induction of apoptosis in human MDA-MB-468 cells assessed as upregulation of caspase-7 expression measured after 1 hr by ELISA relative to control; type: functional; procedure, shortened: as §1
[30] = tested on: HEp-2; test: Growth inhibition of human HEp-2 cells at 100 ug/ml measured after 48 hrs by SRB assay relative to control; type: functional; conditions: dose 100.0 µg/ml, pooled result: one value given for 15 cell lines, strains, targets or settings; procedure, shortened: as §3
[31] = tested on: MDA-MB-468; test: Growth inhibition of human MDA-MB-468 cells at 100 ug/ml measured after 48 hrs by SRB assay relative to control; type: functional; conditions: dose 100.0 µg/ml, pooled result: one value given for 15 cell lines, strains, targets or settings; procedure, shortened: as §3
[32] = tested on: MDA-MB-468; test: Growth inhibition of human MDA-MB-468 cells measured after 48 hrs by SRB assay; type: functional, cell-based; conditions: MDA-MB-468, 48 h; procedure, shortened: as §2
[33] = tested on: MDA-MB-468; test: Induction of apoptosis in human MDA-MB-468 cells assessed as upregulation of p53 expression measured after 1 hr by ELISA relative to control; type: functional; procedure, shortened: as §1
[34] = tested on: HepG2; test: Growth inhibition of human HepG2 cells at 100 ug/ml measured after 48 hrs by SRB assay relative to control; type: functional; conditions: dose 100.0 µg/ml, pooled result: one value given for 15 cell lines, strains, targets or settings; procedure, shortened: as §3
[35] = biological target: T1, DNA topoisomerase 2-beta; test: Inhibition of human topoisomerase IIB by sandwich ELISA

T1 sequence (Q02880 whole entry, the tested form may be a part): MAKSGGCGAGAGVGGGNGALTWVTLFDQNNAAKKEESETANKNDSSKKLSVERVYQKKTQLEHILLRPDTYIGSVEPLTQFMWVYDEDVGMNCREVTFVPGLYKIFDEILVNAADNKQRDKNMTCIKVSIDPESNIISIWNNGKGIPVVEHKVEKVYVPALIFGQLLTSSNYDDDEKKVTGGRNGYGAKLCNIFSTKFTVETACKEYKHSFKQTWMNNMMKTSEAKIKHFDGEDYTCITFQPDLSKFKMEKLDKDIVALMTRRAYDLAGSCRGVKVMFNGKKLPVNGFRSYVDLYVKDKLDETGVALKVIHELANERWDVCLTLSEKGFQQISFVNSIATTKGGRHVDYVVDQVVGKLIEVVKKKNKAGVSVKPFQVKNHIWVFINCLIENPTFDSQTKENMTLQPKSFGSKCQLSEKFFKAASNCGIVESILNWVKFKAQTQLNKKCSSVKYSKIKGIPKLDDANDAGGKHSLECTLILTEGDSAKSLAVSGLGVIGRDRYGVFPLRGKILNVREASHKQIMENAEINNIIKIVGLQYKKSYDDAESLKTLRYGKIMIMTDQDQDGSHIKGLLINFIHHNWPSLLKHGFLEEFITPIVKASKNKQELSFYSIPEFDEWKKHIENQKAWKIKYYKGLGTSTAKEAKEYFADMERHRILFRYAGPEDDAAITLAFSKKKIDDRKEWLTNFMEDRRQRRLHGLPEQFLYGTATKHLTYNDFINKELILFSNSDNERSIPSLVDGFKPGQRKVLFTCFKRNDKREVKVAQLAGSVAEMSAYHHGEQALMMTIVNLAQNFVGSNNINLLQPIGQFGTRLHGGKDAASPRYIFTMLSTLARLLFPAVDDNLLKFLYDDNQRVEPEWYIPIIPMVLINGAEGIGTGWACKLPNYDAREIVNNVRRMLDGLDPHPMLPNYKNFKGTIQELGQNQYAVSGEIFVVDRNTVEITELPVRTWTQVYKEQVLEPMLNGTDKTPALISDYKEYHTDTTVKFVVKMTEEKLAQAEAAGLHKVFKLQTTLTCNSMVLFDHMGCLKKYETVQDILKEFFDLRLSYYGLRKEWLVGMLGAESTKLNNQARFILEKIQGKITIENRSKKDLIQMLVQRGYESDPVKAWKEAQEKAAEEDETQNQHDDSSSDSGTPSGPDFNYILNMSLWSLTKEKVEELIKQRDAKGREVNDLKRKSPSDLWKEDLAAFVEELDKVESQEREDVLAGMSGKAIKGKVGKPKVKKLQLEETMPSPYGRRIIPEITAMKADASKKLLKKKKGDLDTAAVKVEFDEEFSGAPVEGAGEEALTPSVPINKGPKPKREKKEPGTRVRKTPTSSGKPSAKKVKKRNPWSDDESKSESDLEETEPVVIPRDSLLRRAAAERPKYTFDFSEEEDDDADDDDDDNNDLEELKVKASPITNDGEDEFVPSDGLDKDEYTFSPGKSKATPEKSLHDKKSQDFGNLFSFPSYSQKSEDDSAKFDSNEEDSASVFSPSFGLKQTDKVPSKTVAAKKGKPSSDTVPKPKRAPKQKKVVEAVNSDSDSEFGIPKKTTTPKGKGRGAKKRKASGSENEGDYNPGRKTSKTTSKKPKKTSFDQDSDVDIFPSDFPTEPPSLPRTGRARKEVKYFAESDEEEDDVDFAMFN

- inhibition [10]: Active
- IC50 [15]: 3.18 µM
- IC50 [32]: 6.7 µg/mL (≈ 11.1 µM)
- IC50 [35]: 26.1 µM
SMILES: Cc1nnc(S)n(N2C(=O)c3c(Br)c(Br)c(Br)c(Br)c3C2=O)c1=O
- fold change (FC) [1]: 2.44
- growth inhibition (GI) [2]: Active
- fold change (FC) [3]: 1.81
- fold change (FC) [4]: 2.29
- growth inhibition (GI) [5]: Active
- growth inhibition (GI) [6]: Active
- growth inhibition (GI) [7]: Active
- Activity [8]: 2.29%
- fold change (FC) [9]: 1.9
- growth inhibition (GI) [11]: Active
- Activity [12]: 88.67%
- growth inhibition (GI) [13]: Active
- growth inhibition (GI) [14]: Active
- growth inhibition (GI) [16]: Active
- growth inhibition (GI) [17]: Active
- growth inhibition (GI) [18]: Active
- fold change (FC) [19]: 3.72
- fold change (FC) [20]: 2.33
- growth inhibition (GI) [21]: Active
- fold change (FC) [22]: 3.42
- growth inhibition (GI) [23]: Active
- growth inhibition (GI) [24]: Active
- growth inhibition (GI) [25]: Active
- growth inhibition (GI) [26]: Active
- growth inhibition (GI) [27]: Active
- Activity [28]: 9.04%
- fold change (FC) [29]: 2.44
- growth inhibition (GI) [30]: Active
- growth inhibition (GI) [31]: Active
- fold change (FC) [33]: 3.61
- growth inhibition (GI) [34]: Active
